The test system of data set [1] is Influenza A virus H3N2. In words: Antiviral activity against Influenza A virus A/Texas/50/2012(H3N2) infected in MDCK cells inhibition of virus-induced cytopathic effect measured after 45 hrs by CellTiter-Glo luminescence assay. The format is functional, organism-based. Summed up:
(§1)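 MDCK cells (5,000/well) were seeded one day before infection. Infection medium was high-glucose DMEM with 1% FBS and trypsin (1 μg/mL). Compounds were added at various concentrations and cells infected at MOI 0.1. After 45 h, viability was read by CellTiter-Glo luminescence. IC50 was taken from dose-response curves, as the mean of duplicate samples from three independent experiments.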

Data set [2] in a line: Cytotoxicity against dog MDCK cells assessed as cell viability measured after 45 hrs by Celltiter-Glo luminescence assay. The format is cell-based, Canis lupus familiaris. Summed up:
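Non-infected MDCK cells were exposed to compound dilutions and viability was read by CellTiter-Glo luminescence. CC50 is the concentration reducing viability of uninfected cells by 50%, given as the mean of duplicate samples from three independent experiments.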

Data set [3] concerns Influenza A virus. Nature of the data set: Antiviral activity against Influenza A virus A/WSN/33(H1N1) infected in MDCK cells assessed as inhibition of virus-induced cytopathic effect at 100 uM measured after 45 hrs by CellTiter-Glo luminescence assay relative to control. The conditions noted are these: A/WSN/1933(H1N1). The format is functional. Summed up:
(§2)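 Single-concentration screen at 100 μM in MDCK cells infected with A/WSN/33 under the same conditions: 1% FBS DMEM with 1 μg/mL trypsin, MOI 0.1, 45 h. Cytopathic effect was read by CellTiter-Glo luminescence against a DMSO negative control, from triplicate experiments.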

For data set [4], the system named is Influenza A virus. Nature of the data set: Antiviral activity against Influenza A virus A/WSN/33(H1N1) infected in MDCK cells assessed as inhibition of virus-induced cytopathic effect measured after 45 hrs by CellTiter-Glo luminescence assay. Format: functional, organism-based. The conditions noted are these: A/WSN/1933(H1N1). The essentials:
as §1

Data set [5] deals with Influenza A virus. Nature of the data set: Antiviral activity against Influenza A virus A/WSN/33(H1N1) infected in MDCK cells assessed as inhibition of virus-induced cytopathic effect at 100 uM measured after 45 hrs by CellTiter-Glo luminescence assay. The format is functional, organism-based. The conditions noted are these: A/WSN/1933(H1N1). Summed up: as §2
The test system of data set [6] is MDCK. Nature of the data set: Cytotoxicity against dog MDCK cells assessed as cell viability measured at 100 uM after 45 hrs by Celltiter-Glo luminescence assay. Format: cell-based, Canis lupus familiaris. Summed up: (§3)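 Viability screen of uninfected MDCK cells at 100 μM compound, read by CellTiter-Glo luminescence with DMSO as negative control; triplicate experiments.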

The target of data set [7] is Hemagglutinin (Influenza A virus) (UniProt B4URE7). Nature of the data set: Inhibition of Influenza A virus HA-mediated chicken erythrocytes aggregation incubated for 30 mins. The essentials: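 Compound was 2-fold serially diluted in saline from 100 to 1.56 μM and mixed with an equal volume of influenza virus (2 HA units). Chicken red blood cells (1% v/v in saline) were then added. After 30 min at room temperature, erythrocyte aggregation was scored by eye. An anti-HA monoclonal antibody served as positive control.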

A short description of data set [8]: Cytotoxicity against dog MDCK cells assessed as cell viability measured at 100 uM after 45 hrs by Celltiter-Glo luminescence assay relative to control. Format: cell-based, Canis lupus familiaris. To be noted: read-out: Activity. The essentials: as §3

Active and inactive are the calls of the source. The rule behind the calls is not given here.

Sequence of Hemagglutinin (Influenza A virus) (B4URE7 as listed by the source): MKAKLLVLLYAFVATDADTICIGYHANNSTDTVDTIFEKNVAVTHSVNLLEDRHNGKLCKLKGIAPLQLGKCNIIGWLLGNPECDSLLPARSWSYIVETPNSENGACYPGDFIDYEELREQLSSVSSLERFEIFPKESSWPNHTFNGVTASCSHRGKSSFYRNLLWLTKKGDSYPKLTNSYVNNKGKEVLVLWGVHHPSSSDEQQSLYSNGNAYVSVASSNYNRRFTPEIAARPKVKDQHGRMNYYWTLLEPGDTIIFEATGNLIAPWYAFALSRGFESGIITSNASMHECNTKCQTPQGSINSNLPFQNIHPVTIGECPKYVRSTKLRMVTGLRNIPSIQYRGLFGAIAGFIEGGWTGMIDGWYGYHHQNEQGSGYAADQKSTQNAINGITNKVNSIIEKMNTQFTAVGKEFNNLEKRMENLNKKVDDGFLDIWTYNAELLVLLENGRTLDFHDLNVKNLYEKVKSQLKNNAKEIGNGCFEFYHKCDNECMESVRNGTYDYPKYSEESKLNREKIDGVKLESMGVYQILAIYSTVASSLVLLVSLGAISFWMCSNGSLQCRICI

The compound `CCOC(=O)C1=C[C@@H](OC(CC)CC)[C@H](NC(C)=O)[C@@H](N)C1` [OSELTAMIVIR PHOSPHATE] registered an IC50 in data set [1] above 100 µM. Moreover, the CC50 at 45 h in data set [2] was above 100 µM.
Take `CC1(C)CC[C@]2(C(=O)N[C@@H](CCCNC(=N)N)C(=O)O)CC[C@]3(C)C(=CC[C@@H]4[C@@]5(C)CC[C@H](O)C(C)(C)[C@@H]5CC[C@]43C)[C@@H]2C1`: the inhibition at 100 µM in data set [3] is 75%. In addition, the IC50 in data set [1] stood at 14.1 µM; in data set [4] it was 6.64 µM. In addition, the CC50 at 45 h in data set [2] is above 100 µM. The inhibition result in data set [5] was “Active”. In data set [6], the Activity entry is “Toxic”. The inhibition entry in data set [7] was “Dose-dependent effect”. The viability at 45 h, 100 µM in data set [8] worked out at 75%.
For `CC1(C)CC[C@]2(C(=O)N[C@@H](Cc3ccc(O)cc3)C(=O)O)CC[C@]3(C)C(=CC[C@@H]4[C@@]5(C)CC[C@H](O)C(C)(C)[C@@H]5CC[C@]43C)[C@@H]2C1`, the inhibition result in data set [5] was “Active”. Besides, in data set [6], the Activity result is “Toxic”.
As for `COC(=O)[C@H](CC(C)C)NC(=O)[C@]12CCC(C)(C)C[C@H]1C1=CC[C@@H]3[C@@]4(C)CC[C@H](O)C(C)(C)[C@@H]4CC[C@@]3(C)[C@]1(C)CC2`, the inhibition entry in data set [5] was “Active”. In addition, the Activity result in data set [6] is recorded as “Toxic”.
`COC(=O)CC[C@H](NC(=O)[C@]12CCC(C)(C)C[C@H]1C1=CC[C@@H]3[C@@]4(C)CC[C@H](O)C(C)(C)[C@@H]4CC[C@@]3(C)[C@]1(C)CC2)C(=O)OC`: in data set [5], the inhibition result is “Active”. Moreover, in data set [6], the Activity result is “Toxic”.
For `COC(=O)[C@@H]1CCCN1C(=O)[C@]12CCC(C)(C)C[C@H]1C1=CC[C@@H]3[C@@]4(C)CC[C@H](O)C(C)(C)[C@@H]4CC[C@@]3(C)[C@]1(C)CC2`, the inhibition result in data set [5] is “Active”. Besides, in data set [6], the Activity result is recorded as “Toxic”.
Regarding `COC(=O)[C@H](CCSC)NC(=O)[C@]12CCC(C)(C)C[C@H]1C1=CC[C@@H]3[C@@]4(C)CC[C@H](O)C(C)(C)[C@@H]4CC[C@@]3(C)[C@]1(C)CC2`, the inhibition result in data set [5] was “Active”. Also, in data set [6], the Activity result is listed as “Toxic”.

Source of the values: ChEMBL document CHEMBL4406875, “Design, synthesis and biological evaluation of amino acids-oleanolic acid conjugates as influenza virus inhibitors” (Bioorg Med Chem, 2019).
